Assay results from ChEMBL document CHEMBL3045116, “Synthesis and biological evaluation of 2-(5-substituted-1-((diethylamino)methyl)-2-oxoindolin-3-ylidene)-N-substituted-hydrazinecarbothioamides” (Med Chem Res, 2013).

Columns and labels:
Influenza B virus = experiment: Antiviral activity against Influenza B virus infected in MDCK cells assessed as reduction of virus-induced cytopathic effect after 3 days by colorimetric formazan-based MTS assay; type: functional, organism-based; conditions: 72 h
Procedure, shortened: (§1)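 Confluent cell monolayers were infected with 100 CCID50 of virus, and serial dilutions of compound were added at the time of infection.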

Influenza A virus H3N2 = experiment: Antiviral activity against Influenza A virus H3N2 infected MDCK cells assessed as reduction of virus-induced cytopathic effect after 3 days by colorimetric formazan-based MTS assay; type: functional, organism-based; conditions: 72 h; procedure, shortened: as §1
Human alphaherpesvirus 1 [1] = experiment: Antiviral activity against Human herpesvirus 1 strain KOS infected human HEL cells assessed as reduction of virus-induced cytopathic effect after 3 days by colorimetric formazan-based MTS assay; type: functional, organism-based; conditions: Human alphaherpesvirus 1, KOS, 72 h; procedure, shortened: as §1
Felid alphaherpesvirus 1 = experiment: Antiviral activity against Felid herpesvirus 1 infected cat CRFK cells assessed as reduction of virus-induced cytopathic effect after 3 days by colorimetric formazan-based MTS assay; type: functional, organism-based; conditions: Felid alphaherpesvirus 1, CRFK, 72 h
Procedure, shortened: (§2)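 Cells grown to confluency in 96-well plates ([…], Vero for lines 9–10) were infected with 100 CCID50 of virus, and serial compound dilutions were added at infection. Plates were incubated at 37 °C for 3 days, until complete CPE appeared in untreated virus controls.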

[2] = system: Feline infectious peritonitis virus; experiment: Antiviral activity against Feline Infectious peritonitis virus infected cat CRFK cells assessed as reduction of virus-induced cytopathic effect after 3 days by colorimetric formazan-based MTS assay; type: functional, organism-based; conditions: Alphacoronavirus 1, CRFK, 72 h; procedure, shortened: as §1
[3] = Cytotoxicity against Felis catus (cat) CRFK cells assessed as change in cellular morphology; type: cell-based; conditions: crfk
Procedure, shortened: (§3)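 Uninfected cells were exposed to compound in parallel with the antiviral cultures. The read-out is the minimum cytotoxic concentration that causes a microscopically detectable alteration of normal cell morphology.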

[4] = Inhibition of beta lactamase assessed as increase in time taken for iodine decolorization relative to control; design: concentration or dose not given beside the values; conditions: concentration not given here
[5] = Inhibition of beta lactamase assessed as time for decolorization of iodine (reference value: 79.5 secs)
CCRF-CEM = experiment: Cytotoxicity against Homo sapiens (human) CEM cells assessed as growth inhibition after 72 hr by coulter counter analysis; type: functional, cell-based
Procedure, shortened: (§4)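 Cells in growth medium were allowed to proliferate with variable compound amounts at 37 °C in a humidified CO2 atmosphere. Incubation ran 48 h for L1210, 72 h for CEM and 96 h for HeLa. Cells were then counted with a Coulter counter.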

L1210 = experiment: Cytotoxicity against Mus musculus (mouse) L1210 cells assessed as growth inhibition after 48 hr by coulter counter analysis; type: functional, cell-based; conditions: L1210, 48 h; procedure, shortened: as §4
Influenza A virus = experiment: Antiviral activity against Unidentified Influenza A virus (H1N1) infected MDCK cells assessed as reduction of virus-induced cytopathic effect after 3 days by colorimetric formazan-based MTS assay; type: functional, organism-based; conditions: 72 h; procedure, shortened: as §1
[6] = (§5) Cytotoxicity against MDCK cells assessed as change in cellular morphology; type: cell-based, Canis lupus familiaris; conditions: dog, MDCK cells; procedure, shortened: as §3
MDCK = experiment: as §5; type: cell-based, Canis lupus familiaris; conditions: dog, mdck; procedure, shortened: as §3
Punta Toro virus = experiment: Antiviral activity against Punta Toro virus infected in African green monkey Vero cells assessed as reduction of virus-induced cytopathic effect after 3 days by colorimetric formazan-based MTS assay; type: functional, organism-based; conditions: 72 h; procedure, shortened: as §1
Coxsackievirus B4 [7] = experiment: Antiviral activity against Human coxsackievirus B4 infected African green monkey Vero cells assessed as reduction of virus-induced cytopathic effect after 3 days by colorimetric formazan-based MTS assay; type: functional, organism-based; conditions: Enterovirus B, 72 h; procedure, shortened: as §1
Respirovirus muris = experiment: Antiviral activity against Sendai virus infected African green monkey Vero cells assessed as reduction of virus-induced cytopathic effect after 3 days by colorimetric formazan-based MTS assay; type: functional, organism-based; conditions: 72 h
[8] = system: Mammalian orthoreovirus 1; experiment: Antiviral activity against Mammalian orthoreovirus 1 infected African green monkey Vero cells assessed as reduction of virus-induced cytopathic effect after 3 days by colorimetric formazan-based MTS assay; type: functional, organism-based; conditions: Mammalian orthoreovirus 1, Vero, 72 h; procedure, shortened: as §2
Human respirovirus 3 = experiment: Antiviral activity against Human parainfluenza virus 3 infected African green monkey Vero cells assessed as reduction of virus-induced cytopathic effect after 3 days by colorimetric formazan-based MTS assay; type: functional, organism-based; conditions: Human respirovirus 3, Vero, 72 h; procedure, shortened: as §2
[9] = Cytotoxicity against Chlorocebus aethiops (African green monkey) Vero cells assessed as change in cellular morphology; type: cell-based; conditions: chlorocebus sabaeus
[10] = system: Respiratory syncytial virus; experiment: Antiviral activity against Respiratory syncytial virus infected human HeLa cells assessed as reduction of virus-induced cytopathic effect after 3 days by colorimetric formazan-based MTS assay; type: functional, organism-based; conditions: 72 h; procedure, shortened: as §1
[11] = system: Vesicular stomatitis virus; experiment: Antiviral activity against Vesicular stomatitis virus infected human HeLa cells assessed as reduction of virus-induced cytopathic effect after 3 days by colorimetric formazan-based MTS assay; type: functional, organism-based; conditions: 72 h; procedure, shortened: as §1
Coxsackievirus B4 [12] = experiment: Antiviral activity against Human coxsackievirus B4 infected human HeLa cells assessed as reduction of virus-induced cytopathic effect after 3 days by colorimetric formazan-based MTS assay; type: functional, organism-based; conditions: Enterovirus B, 72 h; procedure, shortened: as §1
[13] = (§6) Cytotoxicity against Homo sapiens (human) HeLa cells assessed as change in cellular morphology; type: cell-based; conditions: HeLa cells; procedure, shortened: as §3
HeLa = experiment: as §6; type: cell-based; conditions: hela; procedure, shortened: as §3
Human alphaherpesvirus 1 [14] = experiment: Antiviral activity against acyclovir-resistant thymidine kinase negative Human herpesvirus 1 strain KOS infected human HEL cells assessed as reduction of virus-induced cytopathic effect after 3 days by colorimetric formazan-based MTS assay; type: functional, organism-based; conditions: Human alphaherpesvirus 1, KOS, 72 h; procedure, shortened: as §1
[15] = system: Vesicular stomatitis virus; experiment: Antiviral activity against Vesicular stomatitis virus infected human HEL cells assessed as reduction of virus-induced cytopathic effect after 3 days by colorimetric formazan-based MTS assay; type: functional, organism-based; conditions: 72 h; procedure, shortened: as §1
Vaccinia virus = experiment: Antiviral activity against Vaccinia virus infected human HEL cells assessed as reduction of virus-induced cytopathic effect after 3 days by colorimetric formazan-based MTS assay; type: functional, organism-based; conditions: Orthopoxvirus vaccinia, 72 h; procedure, shortened: as §1
Human alphaherpesvirus 2 = experiment: Antiviral activity against Human herpesvirus 2 strain G infected human HEL cells assessed as reduction of virus-induced cytopathic effect after 3 days by colorimetric formazan-based MTS assay; type: functional, organism-based; conditions: Human alphaherpesvirus 2, strain G, 72 h; procedure, shortened: as §1
[16] = Cytotoxicity against Homo sapiens (human) HEL cells assessed as change in cellular morphology; type: cell-based
Candida albicans = experiment: Antifungal activity against Candida albicans assessed as growth inhibition at 50 ug/ml by cup-plate method (reference value: 8 to 10 mm); type: functional; conditions: read-out: DIZ
Aspergillus niger = experiment: Antifungal activity against Aspergillus niger assessed as growth inhibition at 50 ug/ml by cup-plate method (reference value: 8 to 10 mm); type: functional; conditions: read-out: DIZ
Salmonella typhi = experiment: Antibacterial activity against Salmonella enterica subsp. enterica serovar Typhi assessed as growth inhibition at 50 ug/ml by cup-plate method (reference value: 8 to 10 mm); type: functional; conditions: read-out: DIZ
Proteus vulgaris = experiment: Antibacterial activity against Proteus vulgaris assessed as growth inhibition at 50 ug/ml by cup-plate method (reference value: 8 to 10 mm); type: functional; conditions: read-out: DIZ
Escherichia coli = experiment: Antibacterial activity against Escherichia coli assessed as growth inhibition at 50 ug/ml by cup-plate method (reference value: 8 to 10 mm); type: functional; conditions: read-out: DIZ
Bacillus subtilis = experiment: Antibacterial activity against Bacillus subtilis assessed as growth inhibition at 50 ug/ml by cup-plate method (reference value: 8 to 10 mm); type: functional; conditions: read-out: DIZ
Klebsiella pneumoniae = experiment: Antibacterial activity against Klebsiella pneumoniae assessed as growth inhibition at 50 ug/ml by cup-plate method (reference value: 8 to 10 mm); type: functional; conditions: read-out: DIZ
Staphylococcus aureus = experiment: Antibacterial activity against Staphylococcus aureus assessed as growth inhibition at 50 ug/ml by cup-plate method (reference value: 8 to 10 mm); type: functional; conditions: read-out: DIZ

SMILES	EC50 (Influenza B virus)	EC50 (Influenza A virus H3N2)	EC50 (Human alphaherpesvirus 1 [1])	EC50 (Felid alphaherpesvirus 1)	EC50 [2]	CC50 [3]	inhibition [4]	TIME [5]	IC50 (CCRF-CEM)	IC50 (L1210)	EC50 (Influenza A virus)	MCC [6]	CC50 (MDCK)	EC50 (Punta Toro virus)	EC50 (Coxsackievirus B4 [7])	EC50 (Respirovirus muris)	EC50 [8]	EC50 (Human respirovirus 3)	MCC [9]	EC50 [10]	further results
CCN(CC)CN1C(=O)/C(=N/NC(=S)Nc2ccccc2)c2cc(Cl)ccc21	> 0.8 µM	> 0.8 µM	> 20 µM	> 4 µM	> 4 µM	6.9 µM	49.2%	0.0434 h	40 µM	49 µM	> 0.8 µM	≥ 0.8 µM	3 µM	> 20 µM	> 20 µM	> 20 µM	> 20 µM	> 20 µM	100 µM	> 20 µM	EC50 [11]: > 20 µM; EC50 (Coxsackievirus B4 [12]): > 20 µM; MCC [13]: ≥ 20 µM; CC50 (HeLa): 13.5 µM; EC50 (Human alphaherpesvirus 1 [14]): > 20 µM; EC50 [15]: > 20 µM; EC50 (Vaccinia virus): > 20 µM; EC50 (Human alphaherpesvirus 2): > 20 µM; MCC [16]: 100 µM; zone of inhibition at 50 µg/mL (Candida albicans): 21 mm; zone of inhibition at 50 µg/mL (Aspergillus niger): 11 mm; zone of inhibition at 50 µg/mL (Salmonella typhi): 11 mm; zone of inhibition at 50 µg/mL (Proteus vulgaris): 21 mm; zone of inhibition at 50 µg/mL (Escherichia coli): 11 mm; zone of inhibition at 50 µg/mL (Bacillus subtilis): 11 mm; zone of inhibition at 50 µg/mL (Klebsiella pneumoniae): 11 mm; zone of inhibition at 50 µg/mL (Staphylococcus aureus): 11 mm
CCN(CC)CN1C(=O)/C(=N/NC(N)=S)c2cc(Cl)ccc21	> 20 µM	> 20 µM	> 100 µM	> 100 µM	> 100 µM	> 100 µM	34.6%	0.0338 h	71 µM	148 µM	> 20 µM	100 µM	78.3 µM	> 100 µM	> 100 µM	> 100 µM	> 100 µM	> 100 µM	> 100 µM	> 100 µM	EC50 [11]: > 100 µM; EC50 (Coxsackievirus B4 [12]): > 100 µM; MCC [13]: > 100 µM; CC50 (HeLa): > 100 µM; EC50 (Human alphaherpesvirus 1 [14]): > 100 µM; EC50 [15]: > 100 µM; EC50 (Vaccinia virus): 20 µM; EC50 (Human alphaherpesvirus 2): > 100 µM; MCC [16]: > 100 µM; zone of inhibition at 50 µg/mL (Candida albicans): 11 mm; zone of inhibition at 50 µg/mL (Aspergillus niger): 11 mm; zone of inhibition at 50 µg/mL (Salmonella typhi): 11 mm; zone of inhibition at 50 µg/mL (Proteus vulgaris): 11 mm; zone of inhibition at 50 µg/mL (Escherichia coli): 11 mm; zone of inhibition at 50 µg/mL (Bacillus subtilis): 11 mm; zone of inhibition at 50 µg/mL (Klebsiella pneumoniae): 11 mm; zone of inhibition at 50 µg/mL (Staphylococcus aureus): 21 mm
